≈ marks a conversion by molar mass, not a printed value. Calls of active or inactive are those of the source. The calls are words filed in the database; no cut-off is given here.
Tests used:
MCF7 [1] = experiment: Drug formation in human MCF7 cells treated with LCL596 up to 2 to 5 hrs by LC-MS/MS analysis; type: ADME, cell-based
Method in brief: (§1)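 MCF7 cells (RPMI 1640, 10% FBS) treated with test compound or vehicle (ethanol) over a time course up to 24 h; after washing with cold PBS and scraping, pellets spiked with internal standards, lipids extracted (ethyl acetate/isopropanol/water) and compounds quantified by LC–MS/MS in positive MRM mode against calibration curves, normalized to lipid phosphate; duplicates.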

[2] = target: T1, Acid ceramidase (Homo sapiens) (UniProt Q13510); experiment: Inhibition of ACDase in human MCF7 cell lysate using [9,10-3H] De-C16-Cer substrate at 20 uM after 1 hr by scintillation counting analysis; type: cell-free
T1 sequence (whole entry): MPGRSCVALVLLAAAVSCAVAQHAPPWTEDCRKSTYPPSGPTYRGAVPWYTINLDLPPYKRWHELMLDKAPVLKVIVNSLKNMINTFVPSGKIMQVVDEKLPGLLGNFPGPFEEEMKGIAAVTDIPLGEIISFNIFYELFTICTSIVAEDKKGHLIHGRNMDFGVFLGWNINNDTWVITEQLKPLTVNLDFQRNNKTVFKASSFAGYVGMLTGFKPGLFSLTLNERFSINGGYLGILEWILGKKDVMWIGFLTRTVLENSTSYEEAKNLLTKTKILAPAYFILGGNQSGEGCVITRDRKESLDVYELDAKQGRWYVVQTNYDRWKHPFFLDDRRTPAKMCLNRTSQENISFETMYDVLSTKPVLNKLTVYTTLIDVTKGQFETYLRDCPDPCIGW
Method in brief: (§2)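 ACDase activity in MCF7 lysate (pH 4.5): [9,10-3H] D-e-C16-Cer and compound dried with 0.2% Triton X-100/0.4% cholate, then protein and 0.2 M acetate buffer with 0.5% Triton X-100 (pH 4.5) added; 1 h at 37 °C, stopped with Dole's solution; released [3H]palmitic acid scintillation-counted, pmol/mg protein/h, % control; duplicates.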

MCF7 [3] = experiment: Drug uptake in human MCF7 cells assessed as drug level at 10 uM after 24 hrs by LC-MS/MS analysis; type: ADME, cell-based; details: mcf7, 24 h; method in brief: as §1
MCF7 [4] = experiment: Induction in Cer level in human MCF7 cells at 10 uM after 1 hr by LC-MS/MS analysis; type: functional
Method in brief: (§3)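 MCF7 cells treated 1 h with compound or ethanol vehicle; pellets spiked with internal standards, lipids extracted and Sph and total Cer quantified by LC–MS/MS in MRM mode, expressed as pmol per nmol lipid phosphate and as % of control; duplicates.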

[5] = target: T1, Acid ceramidase (Homo sapiens); experiment: Inhibition of ACDase in human MCF7 cell lysate using [9,10-3H] De-C16-Cer substrate at 50 uM after 1 hr by scintillation counting analysis; type: cell-free; method in brief: as §2
[6] = target: T1, Acid ceramidase (Homo sapiens); experiment: Inhibition of ACDase in human MCF7 cells at 10 uM after 1 hr by cellular/scintillation counting analysis; type: cell-based
Method in brief: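 MCF7 cells treated 1 h with compound or vehicle, washed in cold PBS and scraped; lysate ACDase activity then measured at pH 4.5 with [9,10-3H] D-e-C16-Cer, 1 h at 37 °C, released [3H]palmitic acid counted; pmol/mg protein/h, % control; quadruplicates.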

MCF7 [7] = experiment: Reduction in Sph level in human MCF7 cells at 10 uM after 1 hr by LC-MS/MS analysis; type: ADME, cell-based; details: MCF7, 1 h; method in brief: as §3
[8] = Toxicity in rat; type: organism-based; details: in vivo
MCF7 [9] = experiment: Drug formation in human MCF7 cells treated with LCL522 up to 2 to 5 hrs by LC-MS/MS analysis; type: ADME, cell-based; method in brief: as §1
MCF7 [10] = experiment: Effect on lysosomal stability in human MCF7 cells assessed as increase in Lysotracker Red uptake at 10 uM after 5 hrs by FACS analysis; type: ADME, cell-based; details: mcf7, 5 h
Method in brief: (§4)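 MCF7 cells seeded overnight, medium switched to 2% FBS with compound in ethanol or ethanol alone, 1 or 5 h at 37 °C, then Lysotracker Red DND-99 200 nM for 30 min at 37 °C. Cells trypsinized, washed and analysed by FACS (564–606 nm), at least 10,000 events per sample; lower fluorescence read as higher lysosomal pH; triplicates, % of control.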

[11] = Solubility in water at 25 degC; type: physicochemical
MCF7 [12] = experiment: Reduction in Sph level in human MCF7 cells at 30 uM by LC-MS/MS analysis; type: functional, cell-based
[13] = target: T1, Acid ceramidase (Homo sapiens); details: MCF7, 50 uM
MCF7 [14] = experiment: Reduction in Sph level in human MCF7 cells at 50 uM after 5 hrs by LC-MS/MS analysis; type: functional; details: MCF7, 5 h
MCF7 [15] = experiment: Reduction in Sph level in human MCF7 cells at 50 uM after 24 hrs by LC-MS/MS analysis; type: functional; details: MCF7, 24 h
MCF7 [16] = experiment: Induction in Cer level in human MCF7 cells at 50 uM after 24 hrs hr by LC-MS/MS analysis; type: functional
MCF7 [17] = experiment: Induction in Cer level in human MCF7 cells at 50 uM after 1 hr by LC-MS/MS analysis; type: functional
Acid ceramidase = target: T2, Acid ceramidase (Homo sapiens, UniProt Q13510); experiment: Inhibition of ACDase in human MCF7 cell lysate using [9,10-3H] De-C16-Cer substrate after 1 hr by scintillation counting analysis
T2 sequence (Q13510 whole entry): T1 sequence (whole entry)

[18] = target: T1, Acid ceramidase (Homo sapiens); details: MCF7, 50 uM; remark: listed apart in the source
[19] = test system: Alkaline ceramidase 2 (Homo sapiens); experiment: Inhibition of AlkCDase in microsomes of human HeLa cells using D-e-C18:1-Cer substrate up to 250 uM after 30 mins
MCF7 [20] = experiment: Effect on lysosomal stability in human MCF7 cells assessed as recovery of Lysotracker Red uptake at 10 uM after 5 hrs by FACS analysis; type: functional, cell-based; method in brief: as §4
[21] = target: T1, Acid ceramidase (Homo sapiens); details: MCF7, 50 uM; remark: listed apart in the source
MCF7 [22] = experiment: Reduction in alpha-ACDase level in human MCF7 cells at 1 uM by Western blot analysis
[23] = target: Neutral ceramidase (Homo sapiens) (UniProt Q9NR71); experiment: Inhibition of NCDase in human HeLa cells expressing ASAH2 assessed as increase in Sph level at 10 uM after 1 hr by LC-MS/MS analysis; type: cell-based
Method in brief: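 HeLa cells stably carrying ACER2, ASAH2 or empty vector, grown to 60% confluence, given tetracycline 5 ng/mL overnight, then treated 1 h with compound (1 or 10 µM) or ethanol; sphingolipids extracted and Sph measured by LC–MS/MS per nmol lipid phosphate, also given as Sph ratio of ACER2 or ASAH2 cells to vector cells.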

[24] = test system: Alkaline ceramidase 2 (Homo sapiens); experiment: Inhibition of AlkCDase in human HeLa cells expressing […] assessed as fold increase in Sph level at 10 uM after 1 hr by LC-MS/MS analysis
[25] = test system: Alkaline ceramidase 2 (Homo sapiens); experiment: Inhibition of AlkCDase in human HeLa cells expressing […] assessed as fold increase in Sph level at 1 uM after 1 hr by LC-MS/MS analysis
[26] = target: T3, Sphingomyelin phosphodiesterase (Homo sapiens) (UniProt P17405); experiment: Inhibition of lysosomal ASMase activity in human MCF7 cells assessed as [methyl-14C]choline release at 1 uM after 1 hr; type: cell-based
T3 sequence (whole entry): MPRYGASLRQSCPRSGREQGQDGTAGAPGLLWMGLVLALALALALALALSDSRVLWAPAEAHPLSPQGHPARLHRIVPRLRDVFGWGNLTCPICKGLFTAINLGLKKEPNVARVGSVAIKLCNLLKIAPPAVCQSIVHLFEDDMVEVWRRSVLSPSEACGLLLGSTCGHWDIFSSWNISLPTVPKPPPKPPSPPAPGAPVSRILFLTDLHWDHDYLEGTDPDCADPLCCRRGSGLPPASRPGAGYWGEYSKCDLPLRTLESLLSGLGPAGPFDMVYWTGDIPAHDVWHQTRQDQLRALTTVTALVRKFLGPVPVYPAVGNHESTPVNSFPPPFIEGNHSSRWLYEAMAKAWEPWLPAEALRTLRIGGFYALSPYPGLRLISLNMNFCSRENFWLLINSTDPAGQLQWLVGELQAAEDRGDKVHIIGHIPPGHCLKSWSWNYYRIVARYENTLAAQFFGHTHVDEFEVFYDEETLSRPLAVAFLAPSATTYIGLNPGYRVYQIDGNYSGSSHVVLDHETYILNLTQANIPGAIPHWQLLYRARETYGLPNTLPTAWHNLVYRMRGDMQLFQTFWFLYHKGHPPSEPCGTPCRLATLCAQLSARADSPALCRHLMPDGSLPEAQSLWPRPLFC
Method in brief: (§5)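 MCF7 cells treated 1 h with compound or vehicle, lysed in 0.2% Triton X-100/50 mm Tris-HCl pH 7.4 with EDTA and protease/phosphatase inhibitors; clarified lysate incubated with 100 µM porcine brain SM plus choline-[methyl-14C] SM in Triton micelles, 250 mM sodium acetate pH 5.0, 1.0 mM EDTA, 30 min at 37 °C; aqueous-phase 14C counted after Folch extraction; triplicates, % control.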

[27] = target: Neutral ceramidase (Homo sapiens) (UniProt Q9NR71); experiment: Inhibition of NCDase in human MCF7 cells assessed as release of [3H] palmitic acid at 10 uM after 1 hr
MCF7 [28] = experiment: Reduction in Sph level in human MCF7 cells at 1 uM after 5 hrs by LC-MS/MS analysis; type: ADME, cell-based; details: MCF7, 5 h
[29] = target: T3, Sphingomyelin phosphodiesterase (Homo sapiens); experiment: Inhibition of lysosomal ASMase activity in human MCF7 cells assessed as [methyl-14C]choline release at 10 uM after 1 hr; type: cell-based; method in brief: as §5
[30] = test system: Alkaline ceramidase 2 (Homo sapiens); experiment: Inhibition of AlkCDase in human HeLa cells expressing […] assessed as increase in Sph level at 10 uM after 1 hr by LC-MS/MS analysis
MCF7 [31] = experiment: Reduction in Sph level in human MCF7 cells at 1 uM after 1 hr by LC-MS/MS analysis; type: ADME, cell-based; details: MCF7, 1 h, read-out: INH; method in brief: as §3
MCF7 [32] = experiment: Reduction in alpha-ACDase level in human MCF7 cells at 10 uM by scintillation counting analysis; type: functional, cell-based; details: in the assay text read “Western blot analysis” for “scintillation counting analysis”, TDE = time-dependent effect
Method in brief: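 MCF7 cells treated 1 and 5 h with compound or vehicle; lysates (35 µg protein) run on SDS gels, blotted, probed with mouse monoclonal anti-ACDase and HRP secondary; bands of the cleaved alpha-ACDase chain quantified by densitometry, normalized to actin, % control.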

Chain of Neutral ceramidase (Homo sapiens) (Q9NR71 whole entry): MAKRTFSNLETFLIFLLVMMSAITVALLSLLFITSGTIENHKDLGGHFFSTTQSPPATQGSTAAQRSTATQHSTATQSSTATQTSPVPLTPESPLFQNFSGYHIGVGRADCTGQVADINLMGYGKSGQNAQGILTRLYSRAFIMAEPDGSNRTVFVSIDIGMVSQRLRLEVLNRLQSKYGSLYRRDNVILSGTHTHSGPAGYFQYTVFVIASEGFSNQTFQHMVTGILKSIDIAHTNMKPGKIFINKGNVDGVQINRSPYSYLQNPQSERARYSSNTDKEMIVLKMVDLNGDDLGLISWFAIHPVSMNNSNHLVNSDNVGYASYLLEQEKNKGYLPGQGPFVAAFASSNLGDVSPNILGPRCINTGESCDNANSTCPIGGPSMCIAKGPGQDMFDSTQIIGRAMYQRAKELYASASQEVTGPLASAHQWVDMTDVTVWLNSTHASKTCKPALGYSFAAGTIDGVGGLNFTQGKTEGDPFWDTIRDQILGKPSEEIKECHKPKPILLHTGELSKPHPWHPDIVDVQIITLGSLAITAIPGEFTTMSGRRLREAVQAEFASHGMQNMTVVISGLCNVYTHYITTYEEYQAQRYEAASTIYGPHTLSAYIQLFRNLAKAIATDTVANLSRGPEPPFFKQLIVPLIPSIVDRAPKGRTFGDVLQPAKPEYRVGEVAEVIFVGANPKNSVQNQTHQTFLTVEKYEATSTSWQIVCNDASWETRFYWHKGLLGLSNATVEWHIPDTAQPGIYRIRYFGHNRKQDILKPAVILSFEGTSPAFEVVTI

Structure (SMILES)	inhibition [2]	Drug uptake (MCF7 [3])	Activity (MCF7 [4])	inhibition [5]	inhibition [6]	inhibition at 10 µM (MCF7 [7]) [%]	LD50 [8] [mg/kg]	Drug metabolism (MCF7 [9])	solubility [11] [mg/mL]	Activity (MCF7 [20])	other results
CCCCCCCCCCCCCC(=O)N[C@H](CO)[C@H](OC(=O)CN(C)C)c1ccc([N+](=O)[O-])cc1.Cl	Active	Active	inactive	Active	Active	60	3900	–	–	–	Drug metabolism (MCF7 [1]): metabolite_detected
CCCCCCCCCCCCCC(=O)N[C@H](COC(=O)CN(C)C)[C@H](O)c1ccc([N+](=O)[O-])cc1.Cl	Active	Active	inactive	Active	Active	60	3900	metabolite_detected	–	–	Activity (MCF7 [10]): 180%
CCCCCCCCCCCCCC(=O)N[C@H](CO)[C@H](O)c1ccc([N+](=O)[O-])cc1	–	–	–	95%	Active	–	–	metabolite_detected	0.008 (≈ 18.9 µM)	inactive	inhibition (MCF7 [12]): Active; inhibition [13]: 20%; inhibition at 50 µM (MCF7 [14]): 70%; inhibition at 50 µM (MCF7 [15]): 40%; Activity (MCF7 [16]): 270%; Activity (MCF7 [17]): 140%; IC50 (Acid ceramidase): 27.7 µM; inhibition [18]: 50%; inhibition [19]: inactive; inhibition [21]: 40%
CCCCCCCCCCCCCC(=O)N[C@H](COC(=O)CN(C)C)[C@H](OC(=O)CN(C)C)c1ccc([N+](=O)[O-])cc1.Cl	Active	27%	130%	Active	Active	97	3900	–	430	Active	Activity (MCF7 [22]): inactive; inhibition [23]: inactive; fold change (FC) [24]: 5; fold change (FC) [25]: 2; inhibition [26]: 30%; inhibition [27]: inactive; inhibition at 1 µM (MCF7 [28]): 50%; inhibition [29]: 85%; inhibition [30]: Active; inhibition at 1 µM (MCF7 [31]): 80%; inhibition (MCF7 [32]): tde

Reference: ChEMBL document CHEMBL3351606, “Targeting (cellular) lysosomal acid ceramidase by B13: design, synthesis and evaluation of novel DMG-B13 ester prodrugs” (Bioorg Med Chem, 2014)
